Each block holds one compound with its values, some of them ahead of it.
Key:
Vanilloid receptor = Vanilloid receptor (Rattus norvegicus, UniProt Q9ERZ8+Q9WUD2+O35433); assay: Compound tested in vitro for [Ca2+] influx into neonatal rat dorsal root ganglia (DRG); format: functional
Mus musculus [1] = assay: Compound tested for in vivo writhing antinociceptive assay in mouse after subcutaneous administration; format: functional; details: sc
Procedure, shortened: (§1)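 Female CD-1 mice (20 g), kept on 12 h light/12 h dark and fasted overnight, 10 per group. Drug or vehicle was given sc or orally 55 min before ip acetic acid (0.3 mL, 200 mM). Abdominal constrictions were counted over the 5 min starting 5 min after acid. Effect was taken as the drug/vehicle writhe ratio, and ED50 (dose halving writhes) came from a logistic fit with standard error.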

Mus musculus [2] = assay: In vivo tail-flick latency after peroral administration in mouse as an evaluation of antinociceptive potency; format: functional; details: po
Mus musculus [3] = assay: In vivo tail-flick latency after subcutaneous administration in mouse as an evaluation of antinociceptive potency; format: functional; details: sc
Cavia porcellus [4] = assay: Threshold dose required to cause increase in airway opening pressure […] of guinea pig after intravenous administration
Cavia porcellus [5] = assay: Threshold dose required to cause increase in airway opening pressure […] of guinea pig after intravenous administration; format: functional
Procedure, shortened: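 Dunkin-Hartley guinea pigs (400-450 g, n = 4 per group) under urethane (2 g/kg), held at 37 °C. Carotid cannula for blood pressure, jugular cannula for iv drug. Tracheal cannula with ventilation at 60 strokes/min and 10 mL/kg tidal volume. Airway opening pressure was read by differential transducer on the tracheal side arm. Threshold iv dose raising Pao was recorded.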

Mus musculus [6] = assay: Compound tested for in vivo writhing antinociceptive assay in mouse after peroral administration; format: functional; details: po; procedure, shortened: as §1

SMILES: COc1cc(C/N=C(\S)NCCc2ccc(C(C)(C)C)cc2)ccc1OCCN
EC50 (Vanilloid receptor): 710 nM

SMILES: COc1cc(C/N=C(\S)NCCc2ccc(Cl)cc2)ccc1OCCN(C)C
EC50 (Vanilloid receptor): 3520 nM

SMILES: COc1cc(C/N=C(\S)NCCc2ccc(Cl)cc2Cl)ccc1O
EC50 (Vanilloid receptor): 130 nM

SMILES: CCOC(=O)NCCOc1ccc(C/N=C(\S)NCCc2ccc(Cl)cc2)cc1OC
EC50 (Vanilloid receptor): 6140 nM

SMILES: CCCCCCCC/C=C\CCCCCCCC(=O)NCc1ccc(OCCN)c(OC)c1
ED50 (Mus musculus [1]): 3.06 µmol/kg
ED50 (Mus musculus [2]): 184 µmol/kg
ED50 (Mus musculus [3]): 6.3 µmol/kg
Dose (Cavia porcellus [4]): >0.1 µM/kg

SMILES: COc1cc(CNC(=S)NCc2ccc(C(C)(C)C)cc2)ccc1O
EC50 (Vanilloid receptor): 510 nM

SMILES: COc1cc(C/N=C(\S)NCc2ccc(C(C)(C)C)cc2)ccc1OCCN
Dose (Cavia porcellus [5]): 0.062 µM/kg
ED50 (Mus musculus [6]): 2.55 µmol/kg
ED50 (Mus musculus [1]): 0.49 µmol/kg
ED50 (Mus musculus [2]): 1.45 µmol/kg
ED50 (Mus musculus [3]): 0.4 µmol/kg
EC50 (Vanilloid receptor): 170 nM

SMILES: COc1cc(C/N=C(\S)NCCc2ccc(Cl)cc2)ccc1OCCN1C(=O)c2ccccc2C1=O
EC50 (Vanilloid receptor): 53000 nM

SMILES: COc1cc(C/N=C(\S)NCCc2ccccc2)ccc1O
EC50 (Vanilloid receptor): 480 nM

SMILES: COc1cc(C/N=C(\S)NCCc2ccc(Cl)cc2)ccc1OCCN
Dose (Cavia porcellus [5]): 0.137 µM/kg
ED50 (Mus musculus [6]): 11.4 µmol/kg
ED50 (Mus musculus [1]): 3.32 µmol/kg
ED50 (Mus musculus [2]): 22.9 µmol/kg
ED50 (Mus musculus [3]): 4.8 µmol/kg

SMILES: COc1cc(C/N=C(\S)NCCc2ccc(F)cc2)ccc1O
EC50 (Vanilloid receptor): 130 nM

SMILES: COc1cc(C/N=C(\S)NCCc2ccc(Cl)cc2)ccc1O
Dose (Cavia porcellus [5]): 0.025 µM/kg
ED50 (Mus musculus [1]): 10.1 µmol/kg
ED50 (Mus musculus [2]): 370 µmol/kg
ED50 (Mus musculus [3]): 11.8 µmol/kg
EC50 (Vanilloid receptor): 56 nM

SMILES: COc1cc(CNC(=O)CCCC/C=C/C(C)C)ccc1O [CAPSAICIN]
Dose (Cavia porcellus [5]): 0.018 µM/kg
ED50 (Mus musculus [1]): 5.72 µmol/kg
ED50 (Mus musculus [2]): 962 µmol/kg
ED50 (Mus musculus [3]): 10.3 µmol/kg

SMILES: CCCCCCCC/C=C\CCCCCCCC(=O)NCc1ccc(O)c(OC)c1 [OLVANIL]
ED50 (Mus musculus [1]): 2.1 µmol/kg
ED50 (Mus musculus [2]): > 400 µmol/kg
ED50 (Mus musculus [3]): 11.3 µmol/kg
Dose (Cavia porcellus [4]): >0.1 µM/kg

Second part, the compound after the results:

EC50 (Vanilloid receptor): 41 nM
SMILES: COc1cc(CN/C(S)=N/C=C\c2ccc(Cl)cc2)ccc1O

EC50 (Vanilloid receptor): > 100000 nM
SMILES: COc1cc(C/N=C(\S)NCCc2ccc(Cl)cc2)ccc1OCC[N+](C)(C)C.O=C([O-])C(F)(F)F

EC50 (Vanilloid receptor): 2720 nM
SMILES: COc1cc(C/N=C(\S)NCCc2ccccc2)ccc1OCCN

EC50 (Vanilloid receptor): 2300 nM
SMILES: COc1cc(C/N=C(\S)NCCc2ccc(F)cc2)ccc1OCCN

EC50 (Vanilloid receptor): 5130 nM
SMILES: COc1cc(C/N=C(\S)NCCc2ccc(Cl)cc2)ccc1OCCNC(C)=O

EC50 (Vanilloid receptor): 320 nM
SMILES: COc1cc(C/N=C(\S)NCCc2ccc(Cl)cc2Cl)ccc1OCCN

EC50 (Vanilloid receptor): 410 nM
SMILES: COc1cc(CN/C(S)=N/C=C/c2ccc(Cl)cc2)ccc1O

EC50 (Vanilloid receptor): 7030 nM
SMILES: CNCCOc1ccc(C/N=C(\S)NCCc2ccc(Cl)cc2)cc1OC

EC50 (Vanilloid receptor): 3000 nM
SMILES: COc1cc(C/N=C(\S)NCCc2ccc(Cl)cc2)ccc1OCCNC(=O)OC(C)(C)C
